Measurements from ChEMBL document CHEMBL4261537, “Synthesis and pharmacological evaluation of multi-functional homoisoflavonoid derivatives as potent inhibitors of monoamine oxidase B and cholinesterase for the treatment of Alzheimer's disease” (Medchemcomm, 2017).

Experiments:
Cholinesterase [1] = target: Cholinesterase (Equus caballus, UniProt P81908); experiment: Inhibition of equine serum BuChE using S-butyrylthiocholine iodide as substrate preincubated for 5 mins followed by substrate addition measured at 1 to 3 mins time interval by Ellman's method; format: ADME
Sequence of Cholinesterase (Equus caballus, UniProt P81908) (P81908 whole entry): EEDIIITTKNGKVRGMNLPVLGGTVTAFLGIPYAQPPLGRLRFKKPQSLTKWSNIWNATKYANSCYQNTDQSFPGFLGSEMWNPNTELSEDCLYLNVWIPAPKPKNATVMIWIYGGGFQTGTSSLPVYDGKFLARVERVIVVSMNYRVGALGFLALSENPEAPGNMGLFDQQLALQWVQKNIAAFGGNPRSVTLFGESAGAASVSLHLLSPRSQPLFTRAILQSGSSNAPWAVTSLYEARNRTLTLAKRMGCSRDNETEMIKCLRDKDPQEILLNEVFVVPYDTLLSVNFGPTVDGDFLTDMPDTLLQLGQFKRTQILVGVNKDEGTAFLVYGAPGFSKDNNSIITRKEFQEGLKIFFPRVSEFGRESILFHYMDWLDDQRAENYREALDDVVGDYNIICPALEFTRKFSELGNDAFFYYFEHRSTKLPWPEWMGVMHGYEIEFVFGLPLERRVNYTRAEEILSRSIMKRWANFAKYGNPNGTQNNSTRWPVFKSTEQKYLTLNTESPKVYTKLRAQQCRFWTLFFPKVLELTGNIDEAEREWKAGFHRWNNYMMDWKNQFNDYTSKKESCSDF

[2] = target: T1, Amine oxidase [flavin-containing] B (Homo sapiens, UniProt P27338); experiment: Inhibition of recombinant human MAO-B assessed as reduction in H2O2 production using p-tyramine as substrate preincubated for 15 mins followed by substrate addition by Amplex red reagent based fluorescence assay
T1 sequence (P27338 whole entry): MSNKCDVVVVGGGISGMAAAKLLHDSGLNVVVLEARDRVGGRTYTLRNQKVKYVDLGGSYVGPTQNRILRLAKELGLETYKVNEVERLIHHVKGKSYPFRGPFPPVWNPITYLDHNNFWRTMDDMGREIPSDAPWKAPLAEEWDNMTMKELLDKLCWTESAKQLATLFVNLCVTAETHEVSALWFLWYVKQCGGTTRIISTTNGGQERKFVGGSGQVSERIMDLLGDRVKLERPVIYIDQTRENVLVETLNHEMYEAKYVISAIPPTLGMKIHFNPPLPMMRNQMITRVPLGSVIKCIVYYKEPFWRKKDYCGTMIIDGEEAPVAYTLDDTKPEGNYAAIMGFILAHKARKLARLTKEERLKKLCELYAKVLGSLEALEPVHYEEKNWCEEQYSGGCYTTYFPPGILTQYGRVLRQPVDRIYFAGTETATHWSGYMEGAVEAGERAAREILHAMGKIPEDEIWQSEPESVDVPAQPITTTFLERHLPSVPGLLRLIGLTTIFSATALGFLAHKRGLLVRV
Outline: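 Human MAO-A or MAO-B, each set to the same control reaction velocity. Preincubated with compound 15 min at 37°C in the dark, in sodium phosphate buffer with DMSO. Then 200 μM Amplex Red (final) added with 1 U/mL HRP and 1 mM p-tyramine. Run in triplicate, mean ± SD.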

[3] = Selectivity index, ratio of IC50 for equine serum BuChE to IC50 for electric eel AChE
Homo sapiens [4] = species: Homo sapiens; experiment: Selectivity index, ratio of IC50 for recombinant human MAO-A to IC50 for recombinant human MAO-B
Acetylcholinesterase [5] = target: Acetylcholinesterase (Electrophorus electricus, UniProt O42275); experiment: Inhibition of electric eel AChE using acetylthiocholine iodide as substrate preincubated for 5 mins followed by substrate addition measured at 1 to 3 mins time interval by Ellman's method
Sequence of Acetylcholinesterase (Electrophorus electricus, UniProt O42275) (O42275 whole entry): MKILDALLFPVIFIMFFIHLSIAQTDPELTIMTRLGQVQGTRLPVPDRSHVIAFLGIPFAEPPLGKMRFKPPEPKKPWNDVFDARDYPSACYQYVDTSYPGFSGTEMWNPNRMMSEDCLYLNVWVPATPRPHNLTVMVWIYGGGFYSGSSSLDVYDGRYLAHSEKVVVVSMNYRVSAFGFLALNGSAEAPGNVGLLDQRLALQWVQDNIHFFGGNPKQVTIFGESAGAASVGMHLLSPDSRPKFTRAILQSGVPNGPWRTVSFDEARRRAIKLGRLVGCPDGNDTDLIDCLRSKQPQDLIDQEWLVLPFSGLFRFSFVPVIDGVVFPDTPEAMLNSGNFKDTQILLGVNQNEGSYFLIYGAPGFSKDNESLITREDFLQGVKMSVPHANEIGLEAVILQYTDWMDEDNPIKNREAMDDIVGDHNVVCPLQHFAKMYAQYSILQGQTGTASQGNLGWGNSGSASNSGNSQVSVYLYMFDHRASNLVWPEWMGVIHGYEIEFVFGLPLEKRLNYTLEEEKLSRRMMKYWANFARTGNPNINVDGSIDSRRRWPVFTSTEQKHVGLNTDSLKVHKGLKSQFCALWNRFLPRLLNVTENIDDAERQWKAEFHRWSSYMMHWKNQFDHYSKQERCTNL

[6] = target: T2, Amine oxidase [flavin-containing] A (Homo sapiens, UniProt P21397); experiment: Inhibition of recombinant human MAO-A assessed as reduction in H2O2 production at 100 uM using p-tyramine as substrate preincubated for 15 mins followed by substrate addition by Amplex red reagent based fluorescence assay
T2 sequence (P21397 whole entry): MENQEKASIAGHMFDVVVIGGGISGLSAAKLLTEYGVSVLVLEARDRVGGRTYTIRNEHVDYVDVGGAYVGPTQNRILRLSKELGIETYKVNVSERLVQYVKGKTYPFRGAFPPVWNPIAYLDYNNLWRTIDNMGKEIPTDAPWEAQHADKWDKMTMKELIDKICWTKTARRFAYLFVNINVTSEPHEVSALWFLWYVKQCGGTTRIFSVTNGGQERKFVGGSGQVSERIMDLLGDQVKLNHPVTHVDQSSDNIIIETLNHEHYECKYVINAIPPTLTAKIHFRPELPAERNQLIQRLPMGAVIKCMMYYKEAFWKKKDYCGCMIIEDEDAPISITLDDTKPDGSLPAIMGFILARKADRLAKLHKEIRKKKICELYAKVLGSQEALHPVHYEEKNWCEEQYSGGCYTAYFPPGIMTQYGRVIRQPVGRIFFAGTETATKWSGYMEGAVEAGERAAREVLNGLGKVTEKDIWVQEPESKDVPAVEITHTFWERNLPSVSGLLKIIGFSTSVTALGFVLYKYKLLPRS
Outline: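 Human MAO-A or MAO-B, each set to the same control reaction velocity. Preincubated with compound 15 min at 37°C in the dark, in sodium phosphate buffer with DMSO. Then 200 μM Amplex Red (final) added with 1 U/mL HRP and 1 mM p-tyramine. Resorufin fluorescence read at 37°C (ex 545/em 590 nm), background from enzyme-free wells subtracted. Run in triplicate, mean ± SD.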

[7] = target: T2, Amine oxidase [flavin-containing] A; experiment: Inhibition of recombinant human MAO-A assessed as reduction in H2O2 production using p-tyramine as substrate preincubated for 15 mins followed by substrate addition by Amplex red reagent based fluorescence assay
Homo sapiens [8] = species: Homo sapiens; experiment: Selectivity index, ratio of IC50 for human serum BuChE to IC50 for human erythrocytes AChE
Acetylcholinesterase [9] = target: Acetylcholinesterase (Homo sapiens, UniProt P22303); experiment: Inhibition of human erythrocytes AChE using acetylthiocholine iodide as substrate preincubated for 5 mins followed by substrate addition measured at 1 to 3 mins time interval by Ellman's method
Sequence of Acetylcholinesterase (Homo sapiens, UniProt P22303) (P22303 whole entry): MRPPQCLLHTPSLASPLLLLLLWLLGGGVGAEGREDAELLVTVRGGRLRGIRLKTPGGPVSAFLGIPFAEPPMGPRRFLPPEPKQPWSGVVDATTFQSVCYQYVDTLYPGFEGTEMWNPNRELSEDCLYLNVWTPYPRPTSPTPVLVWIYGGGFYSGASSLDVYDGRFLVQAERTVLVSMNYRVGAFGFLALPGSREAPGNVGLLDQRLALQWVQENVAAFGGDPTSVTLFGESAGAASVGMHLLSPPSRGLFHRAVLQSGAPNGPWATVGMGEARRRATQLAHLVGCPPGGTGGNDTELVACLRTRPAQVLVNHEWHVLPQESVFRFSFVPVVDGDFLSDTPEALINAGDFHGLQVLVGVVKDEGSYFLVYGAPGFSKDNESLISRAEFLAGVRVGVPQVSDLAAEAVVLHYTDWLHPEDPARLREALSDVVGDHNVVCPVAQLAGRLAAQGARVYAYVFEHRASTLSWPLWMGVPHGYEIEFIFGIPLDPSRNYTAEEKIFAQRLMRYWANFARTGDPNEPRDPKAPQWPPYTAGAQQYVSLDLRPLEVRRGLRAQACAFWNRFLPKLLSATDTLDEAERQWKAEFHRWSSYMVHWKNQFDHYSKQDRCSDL

Cholinesterase [10] = target: Cholinesterase (Homo sapiens, UniProt P06276); experiment: Inhibition of human serum BuChE using S-butyrylthiocholine iodide as substrate preincubated for 5 mins followed by substrate addition measured at 1 to 3 mins time interval by Ellman's method; format: ADME
Sequence of Cholinesterase (Homo sapiens, UniProt P06276) (P06276 whole entry): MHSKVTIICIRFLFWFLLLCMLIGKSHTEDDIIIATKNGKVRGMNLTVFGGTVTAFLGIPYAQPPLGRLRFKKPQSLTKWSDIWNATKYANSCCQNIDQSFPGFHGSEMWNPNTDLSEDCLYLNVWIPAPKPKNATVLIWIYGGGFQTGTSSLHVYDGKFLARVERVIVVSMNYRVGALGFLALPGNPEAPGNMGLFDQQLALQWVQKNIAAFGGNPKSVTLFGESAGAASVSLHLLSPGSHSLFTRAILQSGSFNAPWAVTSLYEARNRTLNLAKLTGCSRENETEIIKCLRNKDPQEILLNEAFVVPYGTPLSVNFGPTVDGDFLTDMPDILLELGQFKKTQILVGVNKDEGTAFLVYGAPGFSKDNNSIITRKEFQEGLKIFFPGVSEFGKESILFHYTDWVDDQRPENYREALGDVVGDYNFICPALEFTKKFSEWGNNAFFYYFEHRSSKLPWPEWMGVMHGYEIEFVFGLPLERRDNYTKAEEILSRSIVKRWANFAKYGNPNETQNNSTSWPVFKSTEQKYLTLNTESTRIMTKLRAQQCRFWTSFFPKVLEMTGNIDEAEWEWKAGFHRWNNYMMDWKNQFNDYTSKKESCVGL

Compound: CN1CCN(CCCCOc2ccc(/C=C3\COc4ccccc4C3=O)cc2)CC1
- IC50 (Cholinesterase [1]): 10.4 µM
- IC50 [2]: 16.4 µM
- Ratio IC50 [3]: 0.799
- Ratio IC50 (Homo sapiens [4]): > 6.1
- IC50 (Acetylcholinesterase [5]): 13 µM
- inhibition (INH) [6]: Not Active

Compound: CN(C)CCCCCCOc1ccc(/C=C2\COc3ccccc3C2=O)cc1
- IC50 (Cholinesterase [1]): 9.12 µM
- IC50 [2]: 3.22 µM
- IC50 [7]: 39.1 µM
- Ratio IC50 [3]: 0.712
- Ratio IC50 (Homo sapiens [4]): 12.1
- IC50 (Acetylcholinesterase [5]): 12.8 µM

Compound: CN(C)CCCOc1ccc(/C=C2\COc3ccccc3C2=O)cc1
- IC50 (Cholinesterase [1]): 20.3 µM
- IC50 [2]: 0.0438 µM
- Ratio IC50 [3]: 3.9
- Ratio IC50 (Homo sapiens [4]): > 2280
- IC50 (Acetylcholinesterase [5]): 5.21 µM
- inhibition (INH) [6]: Not Active

Compound: CN(C)CCOc1cccc(/C=C2\COc3ccccc3C2=O)c1
- IC50 (Cholinesterase [1]): 8.37 µM
- IC50 [2]: 0.571 µM
- Ratio IC50 (Homo sapiens [8]): 3.15
- IC50 (Acetylcholinesterase [9]): 1.41 µM
- IC50 (Cholinesterase [10]): 4.44 µM
- IC50 [7]: 38 µM
- Ratio IC50 [3]: 8.05
- Ratio IC50 (Homo sapiens [4]): 66.5
- IC50 (Acetylcholinesterase [5]): 1.04 µM

Compound: CN1CCN(CCCCCCOc2ccc(/C=C3\COc4ccccc4C3=O)cc2)CC1
- IC50 (Cholinesterase [1]): 27.3 µM
- IC50 [2]: 6.24 µM
- Ratio IC50 [3]: 0.843
- Ratio IC50 (Homo sapiens [4]): > 16.1
- IC50 (Acetylcholinesterase [5]): 32.3 µM
- inhibition (INH) [6]: Not Active

Compound: CN(C)CCCCOc1ccc(/C=C2\COc3ccccc3C2=O)cc1
- IC50 (Cholinesterase [1]): 18.9 µM
- IC50 [2]: 0.756 µM
- Ratio IC50 [3]: 1.54
- Ratio IC50 (Homo sapiens [4]): > 132
- IC50 (Acetylcholinesterase [5]): 12.3 µM
- inhibition (INH) [6]: Not Active

Compound: CCN(CCOc1ccc(/C=C2\COc3ccccc3C2=O)cc1)Cc1ccccc1
- IC50 (Cholinesterase [1]): 49.4 µM
- IC50 [2]: 4.29 µM
- Ratio IC50 [3]: 38.3
- Ratio IC50 (Homo sapiens [4]): > 23.3
- IC50 (Acetylcholinesterase [5]): 1.29 µM
- inhibition (INH) [6]: Not Active

Compound: CN(CCCCCCOc1ccc(/C=C2\COc3ccccc3C2=O)cc1)Cc1ccccc1
- IC50 (Cholinesterase [1]): 50.7 µM
- IC50 [2]: > 100 µM
- Ratio IC50 (Homo sapiens [8]): 0.489
- IC50 (Acetylcholinesterase [9]): 40.9 µM
- IC50 (Cholinesterase [10]): 20 µM
- Ratio IC50 [3]: 28.7
- Ratio IC50 (Homo sapiens [4]): > 1
- IC50 (Acetylcholinesterase [5]): 1.77 µM
- inhibition (INH) [6]: Not Active

Compound: CCN(CC)CCCCCCOc1ccc(/C=C2\COc3ccccc3C2=O)cc1
- IC50 (Cholinesterase [1]): 4.83 µM
- IC50 [2]: 2.9 µM
- Ratio IC50 (Homo sapiens [8]): 2.3
- IC50 (Acetylcholinesterase [9]): 1.85 µM
- IC50 (Cholinesterase [10]): 4.25 µM
- IC50 [7]: 37.8 µM
- Ratio IC50 [3]: 1.29
- Ratio IC50 (Homo sapiens [4]): 13.1
- IC50 (Acetylcholinesterase [5]): 3.75 µM

Compound: CCN(CC)CCCOc1cccc(/C=C2\COc3ccccc3C2=O)c1
- IC50 (Cholinesterase [1]): 1.03 µM
- IC50 [2]: 18.2 µM
- IC50 [7]: 64.7 µM
- Ratio IC50 [3]: 0.0732
- Ratio IC50 (Homo sapiens [4]): 3.55
- IC50 (Acetylcholinesterase [5]): 14.1 µM

Compound: CCN(CC)CCCOc1ccc(/C=C2\COc3ccccc3C2=O)cc1
- IC50 (Cholinesterase [1]): 8.27 µM
- IC50 [2]: 0.166 µM
- IC50 [7]: 62.9 µM
- Ratio IC50 [3]: 2.58
- Ratio IC50 (Homo sapiens [4]): 379
- IC50 (Acetylcholinesterase [5]): 3.2 µM

Compound: CN(C)CCCOc1cccc(/C=C2\COc3ccccc3C2=O)c1
- IC50 (Cholinesterase [1]): 2.16 µM
- IC50 [2]: 0.0484 µM
- Ratio IC50 (Homo sapiens [8]): 1.53
- IC50 (Acetylcholinesterase [9]): 25.7 µM
- IC50 (Cholinesterase [10]): 39.3 µM
- IC50 [7]: 93.7 µM
- Ratio IC50 [3]: 0.435
- Ratio IC50 (Homo sapiens [4]): 1940
- IC50 (Acetylcholinesterase [5]): 4.97 µM

Compound: CN(C)CCOc1ccccc1/C=C1\COc2ccccc2C1=O
- IC50 (Cholinesterase [1]): 10 µM
- IC50 [2]: > 100 µM
- Ratio IC50 [3]: 0.154
- Ratio IC50 (Homo sapiens [4]): > 1
- IC50 (Acetylcholinesterase [5]): 65.3 µM
- inhibition (INH) [6]: Not Active

Compound: CN(C)CCCOc1ccccc1/C=C1\COc2ccccc2C1=O
- IC50 (Cholinesterase [1]): 8.74 µM
- IC50 [2]: > 100 µM
- Ratio IC50 [3]: 0.116
- Ratio IC50 (Homo sapiens [4]): > 1
- IC50 (Acetylcholinesterase [5]): 75.1 µM
- inhibition (INH) [6]: Not Active

Compound: CCN(CCCCCCOc1ccc(/C=C2\COc3ccccc3C2=O)cc1)Cc1ccccc1
- IC50 (Cholinesterase [1]): 40 µM
- IC50 [2]: > 100 µM
- Ratio IC50 [3]: 2.36
- Ratio IC50 (Homo sapiens [4]): > 1
- IC50 (Acetylcholinesterase [5]): 17 µM
- inhibition (INH) [6]: Not Active

Compound: CN(CCCOc1ccc(/C=C2\COc3ccccc3C2=O)cc1)Cc1ccccc1
- IC50 (Cholinesterase [1]): 19.3 µM
- IC50 [2]: 0.88 µM
- Ratio IC50 [3]: 0.369
- Ratio IC50 (Homo sapiens [4]): > 114
- IC50 (Acetylcholinesterase [5]): 52.3 µM
- inhibition (INH) [6]: Not Active

Compound: CCN(CCCOc1ccc(/C=C2\COc3ccccc3C2=O)cc1)Cc1ccccc1
- IC50 (Cholinesterase [1]): 17.2 µM
- IC50 [2]: 1.59 µM
- Ratio IC50 [3]: 0.583
- IC50 (Acetylcholinesterase [5]): 29.4 µM

Compound: O=C1/C(=C/c2ccc(OCCN3CCN(Cc4ccccc4)CC3)cc2)COc2ccccc21
- IC50 (Cholinesterase [1]): 31.5 µM
- IC50 [2]: 97.5 µM
- Ratio IC50 [3]: 1.5
- Ratio IC50 (Homo sapiens [4]): > 1.03
- IC50 (Acetylcholinesterase [5]): 21 µM
- inhibition (INH) [6]: Not Active

Compound: CCN(CC)CCOc1ccccc1/C=C1\COc2ccccc2C1=O
- IC50 (Cholinesterase [1]): 11.5 µM
- IC50 [2]: 43.8 µM
- Ratio IC50 [3]: 0.176
- Ratio IC50 (Homo sapiens [4]): > 2.64
- IC50 (Acetylcholinesterase [5]): 65.3 µM
- inhibition (INH) [6]: Not Active

Compound: CN1CCN(CCCOc2ccc(/C=C3\COc4ccccc4C3=O)cc2)CC1
- IC50 (Cholinesterase [1]): 15.4 µM
- IC50 [2]: 22.7 µM
- Ratio IC50 [3]: 1.53
- Ratio IC50 (Homo sapiens [4]): > 4.41
- IC50 (Acetylcholinesterase [5]): 10.1 µM
- inhibition (INH) [6]: Not Active

Compound: CN(CCOc1ccc(/C=C2\COc3ccccc3C2=O)cc1)Cc1ccccc1
- IC50 (Cholinesterase [1]): 41.5 µM
- IC50 [2]: 2.28 µM
- Ratio IC50 [3]: 2.14
- Ratio IC50 (Homo sapiens [4]): > 43.8
- IC50 (Acetylcholinesterase [5]): 19.3 µM
- inhibition (INH) [6]: Not Active
